# What was measured:
# [1] = biological target: T1, Adenosine receptor A2b (Homo sapiens, UniProt P29275); assay: biochemical
# T1 sequence (P29275 whole entry): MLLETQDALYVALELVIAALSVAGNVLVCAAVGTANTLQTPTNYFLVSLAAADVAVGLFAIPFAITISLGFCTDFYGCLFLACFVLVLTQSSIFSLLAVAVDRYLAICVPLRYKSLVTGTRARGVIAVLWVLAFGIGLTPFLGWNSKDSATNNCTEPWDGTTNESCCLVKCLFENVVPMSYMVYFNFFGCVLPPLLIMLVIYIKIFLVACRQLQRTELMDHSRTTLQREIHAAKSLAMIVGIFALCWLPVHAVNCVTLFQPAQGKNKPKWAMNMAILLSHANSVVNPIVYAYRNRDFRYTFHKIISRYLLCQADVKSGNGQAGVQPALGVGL
# [2] = biological target: T1, Adenosine receptor A2b; assay: Displacement of PSB-12105 from recombinant human adenosine A2B receptor expressed in CHO cell membranes preincubated for 30 mins followed by PSB-12105 addition measured after 20 mins by flow cytometric method; format: cell-based
# Outline: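 Live CHO-hA2B cells were pre-treated with ADA (2 U/mL, 2 h, 37°C), detached with 5 mM EDTA, and resuspended in HBSS with 2 U/mL ADA at 2.5×10^5 cells/well in 96-well format. Antagonists pre-incubated 30 min at 37°C, then fluorescent ligand (100 nM) added for 20 min at 37°C. 3-5 independent experiments in duplicate.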
# [3] = biological target: T2, Adenosine receptor A3 (Homo sapiens, UniProt P0DMS8); assay: Displacement of [3H]PSB-11 from recombinant human adenosine A3 receptor expressed in CHO cell membranes after 180 mins by liquid scintillation counting method
# T2 sequence (P0DMS8 whole entry): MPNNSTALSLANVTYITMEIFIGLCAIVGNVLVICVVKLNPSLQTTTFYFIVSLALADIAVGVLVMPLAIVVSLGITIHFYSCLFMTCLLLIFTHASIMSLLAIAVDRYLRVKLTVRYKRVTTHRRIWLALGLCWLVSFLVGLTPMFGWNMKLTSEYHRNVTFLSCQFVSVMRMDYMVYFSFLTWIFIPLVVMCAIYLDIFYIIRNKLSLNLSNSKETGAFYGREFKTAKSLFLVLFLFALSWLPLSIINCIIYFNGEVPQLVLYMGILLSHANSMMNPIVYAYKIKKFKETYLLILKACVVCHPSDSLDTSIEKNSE
# Outline: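 Human A3AR CHO cell membranes were pre-incubated 10–15 min with adenosine deaminase (0.12 IU/mL), then incubated with [3H]PSB-11 (1 nM) at rt, with 2.5% DMSO final. Nonspecific binding was defined with 100 µM R-PIA. Incubation ended by GF/B filtration with ice-cold 50 mM Tris-HCl (pH 7.4) rinses. Test compounds were run at 6–7 concentrations over 3 log units, in ≥3 independent experiments in duplicate.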
# [4] = biological target: T1, Adenosine receptor A2b; assay: Antagonist activity at recombinant human adenosine A2B receptor expressed in CHO cell membranes assessed as inhibition of NECA-induced cAMP accumulation preincubated for 1 hr followed by NECA induction measured after 5 mins in presence of [3H]cAMP and bovine cAMP-binding protein by liquid scintillation counting method; format: functional
# Outline: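 CHO cells stably expressing human A2BAR, pre-incubated with antagonist dilutions for 1 h at 37°C, then stimulated with NECA (10 µM final) for 5 min at 37°C. Reaction stopped with hot (90 °C) lysis solution (4 mM EDTA, 0.01 % Triton X100). cAMP quantified by radioactive competition with [³H]cAMP and bovine adrenal cAMP-binding protein. Response expressed as % of NECA response without antagonist. Means ± SEM, three independent experiments in duplicate.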
# [5] = biological target: Adenosine receptor A1 (Rattus norvegicus) (UniProt P25099); assay: Displacement of [3H]-CHA from adenosine A1 receptor in rat striatal membranes
# [6] = biological target: T3, Adenosine receptor A3 (Rattus norvegicus, UniProt P28647); assay: Displacement of [3H]-(R)-PIA from adenosine A3 receptor in rat testis membranes; format: cell membranes, Membrane
# T3 sequence (P28647 whole entry): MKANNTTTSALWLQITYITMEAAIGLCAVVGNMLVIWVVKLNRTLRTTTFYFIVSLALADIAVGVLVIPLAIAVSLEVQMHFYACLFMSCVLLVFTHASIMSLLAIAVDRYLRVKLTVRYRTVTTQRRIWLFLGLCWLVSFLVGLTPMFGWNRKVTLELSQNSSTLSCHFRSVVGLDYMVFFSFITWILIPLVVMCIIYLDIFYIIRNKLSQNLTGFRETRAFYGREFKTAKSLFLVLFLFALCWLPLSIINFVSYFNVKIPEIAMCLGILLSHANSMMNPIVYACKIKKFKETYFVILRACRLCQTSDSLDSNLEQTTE
# [7] = biological target: T4, Adenosine receptor A1 (Rattus norvegicus, UniProt P25099); assay: Displacement of [3H]-CHA from adenosine A1 receptor in rat cortical membranes; format: cell membranes
# T4 sequence (P25099 whole entry): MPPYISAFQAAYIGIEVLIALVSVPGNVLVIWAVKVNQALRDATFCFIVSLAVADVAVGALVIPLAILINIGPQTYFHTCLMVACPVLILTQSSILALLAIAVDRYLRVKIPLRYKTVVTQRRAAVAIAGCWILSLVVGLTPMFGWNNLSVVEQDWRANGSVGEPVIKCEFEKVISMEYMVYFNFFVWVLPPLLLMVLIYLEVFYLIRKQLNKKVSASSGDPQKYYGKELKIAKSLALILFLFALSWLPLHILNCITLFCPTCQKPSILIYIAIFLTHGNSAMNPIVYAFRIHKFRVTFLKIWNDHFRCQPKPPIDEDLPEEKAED
Compound,IC50 [1] [µM],IC50 [2] [µM],Ki [3] [µM],IC50 [4] [µM],Ki [5] [µM],Ki [6] [µM],Ki [7] [µM]
CCCn1c(=O)[nH]c2nc(-c3ccc(S(=O)(=O)N4CCN(c5ccc(Cl)cc5)CC4)cc3)[nH]c2c1=O,0.000534,0.000739,> 10,0.0183,,,
CCNC(=O)[C@H]1O[C@@H](n2cnc3c(NCCCCCCNS(=O)(=O)c4cccc5c(N(C)C)cccc45)ncnc32)[C@H](O)[C@@H]1O,,,,,4.6,3.6,0.027

# — ChEMBL document CHEMBL4184319, “Fluorescent-Labeled Selective Adenosine A2B Receptor Antagonist Enables Competition Binding Assay by Flow Cytometry” (J Med Chem, 2018)
